Experimental data: BindingDB's records for doi:10.1021/acs.jmedchem.5b00162 (University of Montreal, 2015)

Tests used:
Urotensin-2 receptor [1] = molecular target: T1, Urotensin-2 receptor (Rattus norvegicus, UniProt P49684); assay: Modulation of urotensin-2 receptor in Sprague-Dawley rat thoracic aortic ring assessed as human urotensin-2 pEC50 for induction of aortic ring contraction at 10 uM preincubated for 15 mins followed by human urotensin-2 addition (Rvb = 8.71 +/- 0.08 no unit)
T1 sequence (P49684 whole entry): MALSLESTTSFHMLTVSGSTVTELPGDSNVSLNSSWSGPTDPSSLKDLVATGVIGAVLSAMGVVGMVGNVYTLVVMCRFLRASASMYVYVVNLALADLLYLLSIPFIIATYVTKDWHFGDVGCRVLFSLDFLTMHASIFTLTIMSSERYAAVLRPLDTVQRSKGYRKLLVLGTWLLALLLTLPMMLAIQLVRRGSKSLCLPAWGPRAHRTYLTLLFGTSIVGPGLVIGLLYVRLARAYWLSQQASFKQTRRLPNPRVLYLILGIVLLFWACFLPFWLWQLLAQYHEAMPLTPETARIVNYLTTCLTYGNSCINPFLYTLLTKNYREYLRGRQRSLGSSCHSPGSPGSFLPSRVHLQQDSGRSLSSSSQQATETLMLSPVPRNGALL
Summary of the method: (§1)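 Thoracic aortic rings from adult male Sprague-Dawley rats (250–300 g, killed by CO2). Rings were exposed to test compound for 15 min, then cumulative hUII concentration-response curves were run (10-10–3.10-6 M). Contraction is expressed as % of the 40 mM KCl response, with KCl given at the start and end. EC50/pEC50/Emax come from a variable-slope sigmoidal fit. At least triplicate.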

Urotensin-2 receptor [2] = molecular target: T1, Urotensin-2 receptor; assay: Modulation of urotensin-2 receptor in Sprague-Dawley rat thoracic aortic ring assessed as urotensin-2 related peptide pEC50 for induction of aortic ring contraction at 10 uM preincubated for 15 mins followed by urotensin-2 related peptide addition (Rvb = 7.89 +/- 0.08 no unit)
Urotensin-2 receptor [3] = molecular target: T1, Urotensin-2 receptor; assay: Modulation of urotensin-2 receptor in Sprague-Dawley rat thoracic aortic ring assessed as human urotensin-2 EC50 for induction of aortic ring contraction at 10 uM preincubated for 15 mins followed by human urotensin-2 addition (Rvb = 1.9 nM); summary of the method: as §1
Urotensin-2 receptor [4] = molecular target: T1, Urotensin-2 receptor; assay: Modulation of urotensin-2 receptor in Sprague-Dawley rat thoracic aortic ring assessed as urotensin-2 related peptide EC50 for induction of aortic ring contraction at 10 uM preincubated for 15 mins followed by urotensin-2 related peptide addition (Rvb = 13 nM)
[5] = Modulation of urotensin-2 receptor in Sprague-Dawley rat thoracic aortic ring assessed as human urotensin-2 EC50 for induction of aortic ring contraction at 15 uM preincubated for 15 mins followed by human urotensin-2 addition (Rvb = 1.9 nM)
[6] = Modulation of urotensin-2 receptor in Sprague-Dawley rat thoracic aortic ring assessed as human urotensin-2 pEC50 for induction of aortic ring contraction at 15 uM preincubated for 15 mins followed by human urotensin-2 addition (Rvb = 8.71 +/- 0.08 no unit)
[7] = Modulation of urotensin-2 receptor in Sprague-Dawley rat thoracic aortic ring assessed as urotensin-2 related peptide pEC50 for induction of aortic ring contraction at 15 uM preincubated for 15 mins followed by urotensin-2 related peptide addition (Rvb = 7.89 +/- 0.08 no unit)
[8] = Modulation of urotensin-2 receptor in Sprague-Dawley rat thoracic aortic ring assessed as urotensin-2 related peptide EC50 for induction of aortic ring contraction at 15 uM preincubated for 15 mins followed by urotensin-2 related peptide addition (Rvb = 13 nM)
[9] = Modulation of urotensin-2 receptor in Sprague-Dawley rat thoracic aortic ring assessed as human urotensin-2 EC50 for induction of aortic ring contraction at 8 uM preincubated for 15 mins followed by human urotensin-2 addition (Rvb = 1.9 nM)
[10] = Modulation of urotensin-2 receptor in Sprague-Dawley rat thoracic aortic ring assessed as urotensin-2 related peptide EC50 for induction of aortic ring contraction at 8 uM preincubated for 15 mins followed by urotensin-2 related peptide addition (Rvb = 13 nM)
[11] = Modulation of urotensin-2 receptor in Sprague-Dawley rat thoracic aortic ring assessed as urotensin-2 related peptide pEC50 for induction of aortic ring contraction at 8 uM preincubated for 15 mins followed by urotensin-2 related peptide addition (Rvb = 7.89 +/- 0.08 no unit)
[12] = Modulation of urotensin-2 receptor in Sprague-Dawley rat thoracic aortic ring assessed as human urotensin-2 pEC50 for induction of aortic ring contraction at 8 uM preincubated for 15 mins followed by human urotensin-2 addition (Rvb = 8.71 +/- 0.08 no unit)
Urotensin-2 receptor [13] = molecular target: T1, Urotensin-2 receptor; assay: Modulation of urotensin-2 receptor in Sprague-Dawley rat thoracic aortic ring assessed as urotensin-2 related peptide pEC50 for induction of aortic ring contraction at 11 uM preincubated for 15 mins followed by urotensin-2 related peptide addition (Rvb = 7.89 +/- 0.08 no unit)
Urotensin-2 receptor [14] = molecular target: T1, Urotensin-2 receptor; assay: Modulation of urotensin-2 receptor in Sprague-Dawley rat thoracic aortic ring assessed as human urotensin-2 pEC50 for induction of aortic ring contraction at 11 uM preincubated for 15 mins followed by human urotensin-2 addition (Rvb = 8.71 +/- 0.08 no unit)
Urotensin-2 receptor [15] = molecular target: T1, Urotensin-2 receptor; assay: Modulation of urotensin-2 receptor in Sprague-Dawley rat thoracic aortic ring assessed as human urotensin-2 EC50 for induction of aortic ring contraction at 11 uM preincubated for 15 mins followed by human urotensin-2 addition (Rvb = 1.9 nM)
Urotensin-2 receptor [16] = molecular target: T1, Urotensin-2 receptor; assay: Modulation of urotensin-2 receptor in Sprague-Dawley rat thoracic aortic ring assessed as urotensin-2 related peptide EC50 for induction of aortic ring contraction at 11 uM preincubated for 15 mins followed by urotensin-2 related peptide addition (Rvb = 13 nM)
Urotensin-2 receptor [17] = molecular target: T1, Urotensin-2 receptor; assay: Modulation of urotensin-2 receptor in Sprague-Dawley rat thoracic aortic ring assessed as urotensin-2 related peptide EC50 for induction of aortic ring contraction at 14 uM preincubated for 15 mins followed by urotensin-2 related peptide addition (Rvb = 13 nM)
Urotensin-2 receptor [18] = molecular target: T1, Urotensin-2 receptor; assay: Modulation of urotensin-2 receptor in Sprague-Dawley rat thoracic aortic ring assessed as urotensin-2 related peptide pEC50 for induction of aortic ring contraction at 14 uM preincubated for 15 mins followed by urotensin-2 related peptide addition (Rvb = 7.89 +/- 0.08 no unit)
Urotensin-2 receptor [19] = molecular target: T1, Urotensin-2 receptor; assay: Modulation of urotensin-2 receptor in Sprague-Dawley rat thoracic aortic ring assessed as human urotensin-2 pEC50 for induction of aortic ring contraction at 14 uM preincubated for 15 mins followed by human urotensin-2 addition (Rvb = 8.71 +/- 0.08 no unit)
Urotensin-2 receptor [20] = molecular target: T1, Urotensin-2 receptor; assay: Modulation of urotensin-2 receptor in Sprague-Dawley rat thoracic aortic ring assessed as human urotensin-2 EC50 for induction of aortic ring contraction at 14 uM preincubated for 15 mins followed by human urotensin-2 addition (Rvb = 1.9 nM)
Urotensin-2 receptor [21] = molecular target: T1, Urotensin-2 receptor; assay: Modulation of urotensin-2 receptor in Sprague-Dawley rat thoracic aortic ring assessed as human urotensin-2 pEC50 for induction of aortic ring contraction at 1 uM preincubated for 15 mins followed by human urotensin-2 addition (Rvb = 8.71 +/- 0.08 no unit)
Urotensin-2 receptor [22] = molecular target: T1, Urotensin-2 receptor; assay: Modulation of urotensin-2 receptor in Sprague-Dawley rat thoracic aortic ring assessed as human urotensin-2 EC50 for induction of aortic ring contraction at 4 uM preincubated for 15 mins followed by human urotensin-2 addition (Rvb = 1.9 nM)
Urotensin-2 receptor [23] = molecular target: T1, Urotensin-2 receptor; assay: Modulation of urotensin-2 receptor in Sprague-Dawley rat thoracic aortic ring assessed as human urotensin-2 EC50 for induction of aortic ring contraction at 1 uM preincubated for 15 mins followed by human urotensin-2 addition (Rvb = 1.9 nM)
Urotensin-2 receptor [24] = molecular target: T1, Urotensin-2 receptor; assay: Modulation of urotensin-2 receptor in Sprague-Dawley rat thoracic aortic ring assessed as human urotensin-2 pEC50 for induction of aortic ring contraction at 4 uM preincubated for 15 mins followed by human urotensin-2 addition (Rvb = 8.71 +/- 0.08 no unit)

| Compound | EC50 (Urotensin-2 receptor [1]) | EC50 (Urotensin-2 receptor [2]) | EC50 (Urotensin-2 receptor [3]) | EC50 (Urotensin-2 receptor [4]) | other results |
| --- | --- | --- | --- | --- | --- |
| NCCC[C@@H]1N[C@H](c2cccc3ccccc23)c2[nH]c(C(=O)O)cc2N(CCc2ccc(O)cc2)C1=O | 5.6 nM | 4.6 nM | 5.7 nM | 4.5 nM |  |
| NCCCC[C@@H]1N[C@@H](c2ccc3ccccc3c2)c2[nH]c(C(=O)O)cc2N(CCc2ccc(O)cc2)C1=O | 1.5 nM | 8.7 nM | 1.5 nM | 8.7 nM |  |
| NCCCC[C@@H]1N[C@H](c2ccc3ccccc3c2)c2[nH]c(C(=O)O)cc2N(CCc2ccc(O)cc2)C1=O | 4.9 nM | 8.3 nM | 5 nM | 8.2 nM |  |
| NCCCC[C@@H]1N=C(c2ccc(-c3ccccc3)cc2)c2[nH]c(C(=O)O)cc2N(CCc2ccc(O)cc2)C1=O |  |  |  |  | EC50 [5]: 6.6 nM; EC50 [6]: 6.5 nM; EC50 [7]: 12 nM; EC50 [8]: 12 nM |
| NCCCC[C@@H]1N=C(c2cccc3ccccc23)c2[nH]c(C(=O)O)cc2N(CCc2ccc(O)cc2)C1=O |  |  |  |  | EC50 [9]: 7.8 nM; EC50 [10]: 5.3 nM; EC50 [11]: 5.4 nM; EC50 [12]: 7.8 nM |
| NCCC[C@@H]1N[C@H](c2ccc(-c3ccccc3)cc2)c2[nH]c(C(=O)O)cc2N(CCc2ccc(O)cc2)C1=O |  |  |  |  | EC50 (Urotensin-2 receptor [13]): 8.1 nM; EC50 (Urotensin-2 receptor [14]): 4.3 nM; EC50 (Urotensin-2 receptor [15]): 4.3 nM; EC50 (Urotensin-2 receptor [16]): 8.1 nM |
| NCCCC[C@@H]1N[C@@H](c2ccc(-c3ccccc3)cc2)c2[nH]c(C(=O)O)cc2N(CCc2ccc(O)cc2)C1=O |  |  |  |  | EC50 (Urotensin-2 receptor [17]): 10 nM; EC50 (Urotensin-2 receptor [18]): 10 nM; EC50 (Urotensin-2 receptor [19]): 8.7 nM; EC50 (Urotensin-2 receptor [20]): 8.8 nM |
| NCCCC[C@@H]1N[C@H](c2ccc(-c3ccccc3)cc2)c2[nH]c(C(=O)O)cc2N(CCc2ccc(O)cc2)C1=O |  |  |  |  | EC50 (Urotensin-2 receptor [21]): 4.5 nM; EC50 (Urotensin-2 receptor [17]): 19 nM; EC50 (Urotensin-2 receptor [18]): 19 nM; EC50 (Urotensin-2 receptor [22]): 3.5 nM; EC50 (Urotensin-2 receptor [23]): 4.5 nM; EC50 (Urotensin-2 receptor [24]): 3.5 nM |
| NCCC[C@@H]1N[C@@H](c2cccc3ccccc23)c2[nH]c(C(=O)O)cc2N(CCc2ccc(O)cc2)C1=O | 4.8 nM | 3.6 nM | 4.8 nM | 3.7 nM |  |
| NCCCC[C@@H]1N=C(c2ccc3ccccc3c2)c2[nH]c(C(=O)O)cc2N(CCc2ccc(O)cc2)C1=O | 4.7 nM | 21 nM | 4 nM | 21 nM |  |
| NCCC[C@@H]1N=C(c2ccc3ccccc3c2)c2[nH]c(C(=O)O)cc2N(CCc2ccc(O)cc2)C1=O | 9.3 nM | 6.8 nM | 9.5 nM | 6.8 nM |  |
| NCCC[C@@H]1N=C(c2cccc3ccccc23)c2[nH]c(C(=O)O)cc2N(CCc2ccc(O)cc2)C1=O | 2.6 nM | 12 nM | 2.7 nM | 12 nM |  |
| NCCC[C@@H]1N=C(c2ccc(-c3ccccc3)cc2)c2[nH]c(C(=O)O)cc2N(CCc2ccc(O)cc2)C1=O | 12 nM | 23 nM | 12 nM | 23 nM |  |
